Results reported in ChEMBL document CHEMBL4342493, “Design and Optimization of 3'-(Imidazo[1,2-a]pyrazin-3-yl)-[1,1'-biphenyl]-3-carboxamides as Selective DDR1 Inhibitors” (ACS Med Chem Lett, 2020).

How the values were obtained:
Homo sapiens [1] = species: Homo sapiens; experiment: Selectivity index, ratio of IC50 for human recombinant His-tagged c-Kit cytoplasmic domain (544 to 976 residues) expressed in baculovirus expression system using Ser/Thr 6 peptide as substrate after 1 hr in presence of 300 uM ATP by FRET based Z'-LYTE assay to IC50 for recombinant human GST-tagged DDR1 catalytic domain (440 to 876 residues) expressed in baculovirus expression system using Fluorescein-poly GAT as substrate incubated for 1 hr in presence of ATP by LanthaScreen Eu kinase assay
Summary of the method: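 Ratio of c-Kit IC50 to DDR1 IC50. c-Kit was measured by FRET-based Z′-Lyte assay and DDR1 by LanthaScreen Eu kinase assay. Each IC50 is the mean of three independent experiments, with variation <20%.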

Homo sapiens [2] = species: Homo sapiens; experiment: Selectivity index, ratio of IC50 for human recombinant full length His-tagged Bcr-Abl expressed in baculovirus expression system using tyrosine-2 peptide as substrate after 1 hr in presence of […] ATP by FRET based Z'-LYTE assay to IC50 for recombinant human GST-tagged DDR1 catalytic domain (440 to 876 residues) expressed in baculovirus expression system using Fluorescein-poly GAT as substrate incubated for 1 hr in presence of ATP by LanthaScreen Eu kinase assay
Summary of the method: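 Ratio of Bcr-Abl IC50 to DDR1 IC50. Bcr-Abl was measured by FRET-based Z′-Lyte assay and DDR1 by LanthaScreen Eu kinase assay. Each IC50 is the mean of three independent experiments, with variation <20%.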

[3] = molecular target: T1, Dual specificity protein kinase TTK (Homo sapiens) (UniProt P33981); experiment: Inhibition of wild-type human partial length TTK (N505 to V798 residues) expressed in bacterial expression system assessed as enzyme residual activity at 200 nM after 1 hr by Kinomescan method relative to control
T1 sequence (whole entry): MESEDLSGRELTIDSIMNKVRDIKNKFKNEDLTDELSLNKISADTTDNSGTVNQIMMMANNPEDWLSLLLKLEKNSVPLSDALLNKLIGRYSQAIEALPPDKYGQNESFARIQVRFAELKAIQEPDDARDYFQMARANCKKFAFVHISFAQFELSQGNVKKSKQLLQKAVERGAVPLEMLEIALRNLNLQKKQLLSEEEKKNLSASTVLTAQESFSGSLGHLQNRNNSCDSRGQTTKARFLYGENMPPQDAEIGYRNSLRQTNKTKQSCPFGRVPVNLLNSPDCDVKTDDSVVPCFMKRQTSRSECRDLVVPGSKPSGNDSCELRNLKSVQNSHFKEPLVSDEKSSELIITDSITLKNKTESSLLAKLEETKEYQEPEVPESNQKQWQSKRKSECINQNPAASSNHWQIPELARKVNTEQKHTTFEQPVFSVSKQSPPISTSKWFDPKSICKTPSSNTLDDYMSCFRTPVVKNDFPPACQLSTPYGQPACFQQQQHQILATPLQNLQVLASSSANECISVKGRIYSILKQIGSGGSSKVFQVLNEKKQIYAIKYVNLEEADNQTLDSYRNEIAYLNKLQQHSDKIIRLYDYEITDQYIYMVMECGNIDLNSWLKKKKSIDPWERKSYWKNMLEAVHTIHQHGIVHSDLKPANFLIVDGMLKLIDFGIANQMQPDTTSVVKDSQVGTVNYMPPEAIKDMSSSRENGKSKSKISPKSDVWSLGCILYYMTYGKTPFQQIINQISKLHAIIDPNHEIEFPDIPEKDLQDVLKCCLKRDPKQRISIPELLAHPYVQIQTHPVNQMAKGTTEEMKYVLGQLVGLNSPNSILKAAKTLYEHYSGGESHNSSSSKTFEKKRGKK

NCI-H1299 [4] = experiment: Antiinvasive activity against human H1299 cells after 24 hrs by crystal violet staining based transwell assay; format: functional, cell-based
Summary of the method: (§1)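 H1299 NSCLC cells; transwell invasion assay over 24 h with compound at 1.25, 2.5 and 5.0 μM; invasion expressed relative to blank control.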

[5] = molecular target: Dual specificity protein kinase CLK4 (Homo sapiens, UniProt Q9HAZ1); experiment: Inhibition of wild-type human partial length CLK4 (R135 to K481 residues) expressed in bacterial expression system assessed as enzyme residual activity at 200 nM after 1 hr by Kinomescan method relative to control
Chain of Dual specificity protein kinase CLK4 (Q9HAZ1 whole entry, looked up, the tested form may be a part): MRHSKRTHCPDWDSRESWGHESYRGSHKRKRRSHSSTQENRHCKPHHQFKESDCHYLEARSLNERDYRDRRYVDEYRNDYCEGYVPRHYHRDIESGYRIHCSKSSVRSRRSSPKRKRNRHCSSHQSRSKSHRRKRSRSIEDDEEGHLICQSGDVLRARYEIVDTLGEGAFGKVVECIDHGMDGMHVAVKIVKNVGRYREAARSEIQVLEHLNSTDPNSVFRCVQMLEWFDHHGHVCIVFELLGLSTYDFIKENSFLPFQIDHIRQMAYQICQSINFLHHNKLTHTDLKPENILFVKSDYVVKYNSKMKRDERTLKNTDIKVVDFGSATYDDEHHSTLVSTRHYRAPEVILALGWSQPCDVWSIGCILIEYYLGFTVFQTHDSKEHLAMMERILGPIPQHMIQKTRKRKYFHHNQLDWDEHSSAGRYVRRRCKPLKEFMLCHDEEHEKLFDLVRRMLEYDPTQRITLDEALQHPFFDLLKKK

[6] = molecular target: T2, Discoidin domain-containing receptor 2 (Homo sapiens) (UniProt Q16832); experiment: Inhibition of wild type human partial length DDR2 (V555 to E855 residues) expressed in mammalian expression system assessed as residual enzyme activity at 200 nM after 1 hr by Kinomescan method relative to control
T2 sequence (whole entry): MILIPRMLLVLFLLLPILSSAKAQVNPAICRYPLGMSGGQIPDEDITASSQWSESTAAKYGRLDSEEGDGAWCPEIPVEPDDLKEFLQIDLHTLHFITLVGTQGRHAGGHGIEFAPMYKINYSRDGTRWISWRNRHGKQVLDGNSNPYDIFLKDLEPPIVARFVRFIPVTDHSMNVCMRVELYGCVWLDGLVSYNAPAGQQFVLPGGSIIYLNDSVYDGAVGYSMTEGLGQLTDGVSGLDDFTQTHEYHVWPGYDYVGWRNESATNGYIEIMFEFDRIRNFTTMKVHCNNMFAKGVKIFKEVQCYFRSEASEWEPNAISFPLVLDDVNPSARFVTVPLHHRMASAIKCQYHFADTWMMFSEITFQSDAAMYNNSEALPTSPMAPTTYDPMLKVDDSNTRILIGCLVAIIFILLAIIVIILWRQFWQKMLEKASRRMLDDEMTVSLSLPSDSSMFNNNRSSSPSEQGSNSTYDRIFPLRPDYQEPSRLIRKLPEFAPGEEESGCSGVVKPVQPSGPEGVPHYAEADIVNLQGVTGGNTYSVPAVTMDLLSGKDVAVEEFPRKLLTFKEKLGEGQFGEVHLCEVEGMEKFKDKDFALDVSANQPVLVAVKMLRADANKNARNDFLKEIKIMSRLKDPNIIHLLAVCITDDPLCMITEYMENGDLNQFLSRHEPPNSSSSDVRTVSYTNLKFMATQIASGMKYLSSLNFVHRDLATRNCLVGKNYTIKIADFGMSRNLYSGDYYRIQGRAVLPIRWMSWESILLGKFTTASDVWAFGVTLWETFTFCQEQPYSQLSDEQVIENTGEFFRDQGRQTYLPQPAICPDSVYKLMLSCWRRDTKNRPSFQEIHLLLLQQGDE

[7] = molecular target: Calcium/calmodulin-dependent protein kinase type 1D (Homo sapiens, UniProt Q8IU85); experiment: Inhibition of wild-type human partial length CAMK1D (M1 to K299 residues) expressed in bacterial expression system assessed as residual enzyme activity at 200 nM after 1 hr by Kinomescan method relative to control
Chain of Calcium/calmodulin-dependent protein kinase type 1D (Q8IU85 whole entry, looked up, the tested form may be a part): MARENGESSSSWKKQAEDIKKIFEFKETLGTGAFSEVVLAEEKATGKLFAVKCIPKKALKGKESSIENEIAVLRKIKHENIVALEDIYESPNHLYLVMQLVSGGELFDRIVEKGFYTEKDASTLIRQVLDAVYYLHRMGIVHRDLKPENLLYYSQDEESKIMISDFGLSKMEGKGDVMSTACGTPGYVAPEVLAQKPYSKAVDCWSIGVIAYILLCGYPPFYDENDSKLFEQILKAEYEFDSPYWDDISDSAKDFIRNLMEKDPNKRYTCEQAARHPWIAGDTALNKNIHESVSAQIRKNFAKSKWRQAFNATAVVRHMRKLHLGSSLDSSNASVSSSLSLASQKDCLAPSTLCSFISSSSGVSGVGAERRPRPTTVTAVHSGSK

[8] = molecular target: T3, Epithelial discoidin domain-containing receptor 1 (Homo sapiens, UniProt Q08345); experiment: Inhibition of human wild type partial length DDR1 (R565 to V876 residues) expressed in bacterial expression system assessed as residual enzyme activity at 200 nM after 1 hr by Kinomescan method relative to control
T3 sequence (Q08345 whole entry, the tested form may be a part): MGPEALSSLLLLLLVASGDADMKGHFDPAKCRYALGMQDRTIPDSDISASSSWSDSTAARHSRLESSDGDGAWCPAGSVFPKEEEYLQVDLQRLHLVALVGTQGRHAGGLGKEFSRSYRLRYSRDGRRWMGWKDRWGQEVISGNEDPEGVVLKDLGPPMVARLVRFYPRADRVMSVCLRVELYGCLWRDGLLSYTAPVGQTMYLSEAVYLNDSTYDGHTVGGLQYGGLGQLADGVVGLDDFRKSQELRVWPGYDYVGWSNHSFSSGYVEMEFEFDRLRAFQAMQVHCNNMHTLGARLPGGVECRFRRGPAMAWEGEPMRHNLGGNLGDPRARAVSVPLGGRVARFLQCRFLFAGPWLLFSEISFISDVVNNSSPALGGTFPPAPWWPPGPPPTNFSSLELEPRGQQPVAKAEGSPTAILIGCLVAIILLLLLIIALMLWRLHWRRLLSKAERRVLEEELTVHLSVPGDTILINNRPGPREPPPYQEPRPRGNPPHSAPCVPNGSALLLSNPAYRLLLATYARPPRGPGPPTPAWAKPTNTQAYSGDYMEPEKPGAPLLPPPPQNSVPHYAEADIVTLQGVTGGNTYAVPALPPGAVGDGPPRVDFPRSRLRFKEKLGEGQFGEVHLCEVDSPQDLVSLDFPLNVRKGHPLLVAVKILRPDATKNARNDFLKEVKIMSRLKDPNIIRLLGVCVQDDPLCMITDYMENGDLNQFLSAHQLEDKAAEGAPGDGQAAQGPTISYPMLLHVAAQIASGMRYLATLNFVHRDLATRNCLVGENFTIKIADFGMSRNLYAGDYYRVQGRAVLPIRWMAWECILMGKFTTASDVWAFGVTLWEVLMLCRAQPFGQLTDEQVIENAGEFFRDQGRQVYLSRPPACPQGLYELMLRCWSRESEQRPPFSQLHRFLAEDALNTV

NCI-H1299 [9] = experiment: Antiinvasive activity against human H1299 cells at 1.25 uM after 24 hrs by crystal violet staining based transwell assay relative to control; format: functional; details: NCI-H1299, 24 h; summary of the method: as §1
[10] = molecular target: T3, Epithelial discoidin domain-containing receptor 1; experiment: Binding affinity to wild type human partial length DDR1 (R565 to V876 residues) expressed in bacterial expression system after 1 hr by Kinomescan method
Summary of the method: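 KINOMEscan binding; Kd determined for DDR1 and the off-target kinases DDR2, CAMK1D, CLK4 and TTK.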

NCI-H1299 [11] = experiment: Antiinvasive activity against human H1299 cells at 5 uM after 24 hrs by crystal violet staining based transwell assay relative to control; format: functional; details: NCI-H1299, 24 h; summary of the method: as §1

CCc1ccc(C(=O)Nc2cc(F)cc(C(F)(F)F)c2)cc1-c1cc(C)cc(-c2cnc3cnccn23)c1
Ratio IC50 (Homo sapiens [1]): 420
Ratio IC50 (Homo sapiens [2]): 420
Activity [3]: 0%
inhibition (NCI-H1299 [4]): Dose-dependent effect
Activity [5]: 1.8%
Activity [6]: 15%
Activity [7]: 0.9%
Activity [8]: 0%
inhibition at 1.25 µM (NCI-H1299 [9]): 17%
Kd [10]: 7.8 nM
inhibition at 5 µM (NCI-H1299 [11]): 71%
